Measurements pooled from the literature.
Compare with care: the assays were run in different laboratories.
Target: RAF proto-oncogene serine/threonine-protein kinase (RAF1, Homo sapiens, UniProt P04049)

`COc1ccc2c(O[C@@H]3C[C@H]4C(=O)N[C@]5(C(=O)O)CC5/C=C\CCCCC[C@H](NC(=O)OC5CCCC5)C(=O)N4C3)cc(-c3csc(NC(=O)C(C)C)n3)nc2c1C` (stereo partly drawn) gave a remaining binding of 95% (cell-free assay; competition with immobilised ligand; 1 µM).
`C[C@@H]1CN(c2ccc3ncc(-c4ccc5[nH]nc(C6CC6)c5c4)n3n2)C[C@H](C)O1` has a remaining binding of 100% (binding; competition with immobilised ligand; 50 nM).
`c1cnn2ncc(-c3ccnc(N4CCC45COC5)n3)c2c1` has a remaining binding of 73% (binding; 1 µM).
`c1cncc(-c2cccc(Nc3nccc(NC4CCCCC4)n3)c2)c1` gave a remaining binding of 94% (binding; competition with immobilised ligand; 10 µM).
The remaining binding of `O=C(NCCCN1CCOCC1)c1ccc(Nc2nccc(-c3cc4ccccc4s3)n2)cc1` is reported as 65% (binding; competition with immobilised ligand; 1 µM).
`F[C@@H]1CCN(c2nccc(-c3cnn4ncccc34)n2)C1` has a remaining binding of 100% (binding; 1 µM).
`CNC(=O)Nc1ccc2c(c1)[C@@]1(CC2)OC(=O)N(CC(=O)N(Cc2ccc(F)cc2)[C@@H](C)C(F)(F)F)C1=O` gave a remaining binding of 100% (cell-free assay; competition with immobilised ligand; 1 µM).
With `N[C@H]1CCN(c2nccc(-c3cnn4ncccc34)n2)C1` the remaining binding was 100% (binding; 1 µM).
The remaining binding of `Cc1nccc(COC(=O)N2C[C@@H]3[C@@H](CNC(=O)c4ccc5[nH]nnc5c4)[C@@H]3C2)n1` is reported as 94% (cell-free assay; competition with immobilised ligand; 1 µM).
`N#Cc1ccccc1CSc1nnc2c(n1)[nH]c1ccccc12` has a remaining binding of 100% (binding; competition with immobilised ligand; 10 µM).
`Nc1ncc2c(n1)-c1c([nH]c3ccc(C#CC4CC4)cc13)CCCC2` gave a remaining binding of 79% (binding; competition with immobilised ligand; 1 µM).
The remaining binding of `O=C(N1CCS(=O)(=O)CC1)N1C[C@H](c2ccc(OC(F)(F)F)cc2)C[C@H](c2nc(C3CC3)no2)C1` is reported as 100% (cell-free assay; competition with immobilised ligand; 1 µM).
For `O=C(c1ccc(Nc2nccc(-c3cc4ccccc4s3)n2)cc1)N1CCC(N2CCCC2)CC1`, the remaining binding was 84% (binding; competition with immobilised ligand; 1 µM).
With `COc1cnc(Nc2cccc(S(N)(=O)=O)c2)nc1N1CCN(c2ccccc2)C(=O)C1` the remaining binding was 98% (binding; competition with immobilised ligand; 1 µM).
`CC(C)(C)c1ccc(-c2nc(CBr)nn2-c2cccc(O)c2)cc1` has a remaining binding of 87% (cell-free assay; competition with immobilised ligand; 10 µM).
`C[C@H]1CCN(c2nccc(-c3cnn4ncccc34)n2)C1` has a remaining binding of 90% (binding; 1 µM).
`CC(=O)C1=C(C)N(c2cccc(C(F)(F)F)c2)C(=O)N[C@@H]1c1ccc(C#N)nc1` has a remaining binding of 100% (cell-free assay; competition with immobilised ligand; 1 µM).
For `O=C(NCC1CCOCC1)c1n[nH]cc1NC(=O)c1c(F)cccc1F`, the remaining binding was 58% (binding; competition with immobilised ligand; 1 µM).
`CC1CCCN1c1nccc(-c2cnn3ncccc23)n1` (stereo not drawn) gave a remaining binding of 100% (binding; 1 µM).
The remaining binding of `Cc1c(C(=O)O)cc(-c2ccc(C3CCNCC3)cc2)c2ccc(-c3ccc(C(F)(F)F)cc3)cc12` is reported as 80% (binding; competition with immobilised ligand; 1 µM).
`CN(C)c1ncc(F)c(-c2cnn3ncccc23)n1` has a remaining binding of 96% (binding; 1 µM).
With `C=CC(=O)N1CCC(C(=O)NCC(=O)N2CCN(c3nc(-c4cnc(N)nc4C(F)F)nc(N4CCOCC4)n3)CC2)CC1` the remaining binding was 93% (binding; competition with immobilised ligand; 1 µM).
With `O=C(Nc1cccnn1)N1CC(C/C=C/c2cncc(Oc3ccc(C(F)(F)F)cn3)n2)C1` the remaining binding was 100% (cell-free assay; competition with immobilised ligand; 1 µM).
For `Cc1cnn2ncc(-c3ccnc(N(C)C)n3)c2c1`, the remaining binding was 100% (binding; 1 µM).
